Where a name gives a salt, the structure may show the parent alone. Activity calls are given as the source filed them. The rule behind the calls is not given here.
Legend:
[1] = system: MDA-MB-231; test: Cytotoxicity against human MDA-MB-231 cells assessed as reduction in cell viability incubated for 72 hrs by MTT assay; assay type: functional, cell-based; conditions: MDA-MB-231, 72 h
Method in brief: (§1)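 Cancer lines (MDA-MB-231, HT-1080, PC-3) were grown in DMEM with 10% FBS and penicillin/streptomycin at 37 °C in 5% CO₂. About 5000 cells/well adhered overnight, then serial compound dilutions were added for 72 h, with matching DMSO dilutions (0.5–0.0008% v/v) as controls. MTT (1 mg/ml final, serum-free phenol-red-free DMEM) ran 4 h, was solubilised in 2-propanol, and OD read at 550 nm (ref 690). IC50 is the concentration halving OD versus untreated, mean of three independent experiments.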

[2] = system: PC-3; test: Cytotoxicity against human PC-3 cells assessed as reduction in cell viability incubated for 72 hrs by MTT assay; assay type: functional, cell-based; conditions: PC-3, 72 h; method in brief: as §1
[3] = system: HT-1080; test: Cytotoxicity against human HT-1080 cells assessed as reduction in cell viability incubated for 72 hrs by MTT assay; assay type: functional, cell-based; conditions: HT-1080, 72 h; method in brief: as §1
[4] = system: AG1523; test: Cytotoxicity against human AG01523 cells assessed as reduction in cell viability incubated for 72 hrs by MTT assay; assay type: cell-based; conditions: AG1523, 72 h
[5] = system: HT-1080; test: Induction of cell cycle arrest in human HT1080 cells assessed as accumulation at G0/G1 phase at 2 uM incubated for 24 hrs by RNase/PI staining based flow cytometric analysis (reference value: 32.86 %); assay type: functional
[6] = system: HT-1080; test: Induction of cell cycle arrest in human HT1080 cells assessed as accumulation at S phase at 2 uM incubated for 24 hrs by RNase/PI staining based flow cytometric analysis (reference value: 19.59 %); assay type: functional
[7] = system: HT-1080; test: Inhibition of ERK phosphorylation in human HT-1080 cells at 20 uM after 15 mins by Western blotting analysis
[8] = system: HT-1080; test: Induction of apoptosis in human HT-1080 cells assessed as increase in PARP cleavage at 2 uM after 24 hrs by Western blotting analysis
[9] = system: HT-1080; test: Induction of cell cycle arrest in human HT1080 cells assessed as accumulation at G2/M phase at 2 uM incubated for 24 hrs by RNase/PI staining based flow cytometric analysis (reference value: 47.55 %); assay type: functional
[10] = system: HT-1080; test: Induction of cell cycle arrest in human HT1080 cells assessed as accumulation at sub-diploid phase at 2 uM incubated for 24 hrs by RNase/PI staining based flow cytometric analysis (reference value: 5.36 %); assay type: functional
[11] = target: RAC-alpha serine/threonine-protein kinase (Homo sapiens) (UniProt P31749); test: Inhibition of AKT phosphorylation at Ser473 residue in human HT-1080 cells at 20 uM after 15 mins by Western blotting analysis
[12] = target: MAP kinase p38 (Homo sapiens) (UniProt O15264+Q15759+Q16539+P53778); test: Induction of p38 MAPK phosphorylation in human HT-1080 cells at 20 uM after 15 mins by Western blotting analysis

Chain of RAC-alpha serine/threonine-protein kinase (Homo sapiens) (P31749 whole entry): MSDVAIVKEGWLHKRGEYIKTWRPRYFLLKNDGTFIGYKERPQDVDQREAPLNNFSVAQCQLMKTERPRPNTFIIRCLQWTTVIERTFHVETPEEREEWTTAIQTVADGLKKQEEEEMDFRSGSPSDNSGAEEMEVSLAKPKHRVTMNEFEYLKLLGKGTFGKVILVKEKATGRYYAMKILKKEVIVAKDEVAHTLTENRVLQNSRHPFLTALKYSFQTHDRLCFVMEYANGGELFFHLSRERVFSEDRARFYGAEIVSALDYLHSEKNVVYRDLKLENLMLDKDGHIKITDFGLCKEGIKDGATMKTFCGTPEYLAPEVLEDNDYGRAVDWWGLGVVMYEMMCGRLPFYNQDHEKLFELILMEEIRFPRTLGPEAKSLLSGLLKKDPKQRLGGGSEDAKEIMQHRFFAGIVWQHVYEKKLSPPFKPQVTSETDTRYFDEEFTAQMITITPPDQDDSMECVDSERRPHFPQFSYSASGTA

| Compound | IC50 [1] [µM] | IC50 [2] [µM] | IC50 [3] [µM] | also measured |
| --- | --- | --- | --- | --- |
| Cn1cc2cc(C(=N)Nc3cccc(C(F)(F)F)c3)ncc2n1 | > 50 | – | – | – |
| CN1CCN(c2ccc(NC(=N)c3cc4cnn(C)c4cn3)cc2)CC1 | 30.2 | 32.3 | 24 | – |
| COc1cc(Nc2nc(C(=N)Nc3ccccc3)cc3c(-c4ccccc4)n[nH]c23)cc(OC)c1OC | 4.5 | 5.8 | 3.9 | – |
| COc1ccc(Cn2cc3cc(C(=N)Nc4ccc(N5CCN(C)CC5)cc4)ncc3n2)cc1 | 8 | 9.9 | 3.2 | – |
| COc1ccc(Cn2cc3cc(C(=N)Nc4ccccc4)ncc3n2)cc1 | 1.52 | 2.04 | 1.13 | IC50 [4]: 32.4 µM; Percentage of cells in G0/G1 phase [5]: 56.57%; Activity [6]: 7.35%; inhibition [7]: inactive; Activity [8]: Active; Activity [9]: 36.07%; Percent of cells in sub-diploid (sub-G1) phase [10]: 24.06% |
| CN1CCN(c2ccc(NC(=N)c3cc4c(-c5ccccc5)n[nH]c4cn3)cc2)CC1 | 15.9 | 17.1 | 11.4 | – |
| COc1ccc(Cn2nc(-c3ccccc3)c3cc(C(=N)Nc4ccccc4)ncc32)cc1 | 5.4 | 6.3 | 4.7 | – |
| COc1ccc(Cn2cc3cc(C(=N)Nc4cccc(C(F)(F)F)c4)ncc3n2)cc1 | 15.5 | 12.8 | 13 | – |
| COc1ccc(Cn2nc(-c3ccccc3)c3cc(C(=N)Nc4cccc(C(F)(F)F)c4)ncc32)cc1 | > 50 | > 50 | 46.7 | – |
| N=C(Nc1cccc(C(F)(F)F)c1)c1cc2c(-c3ccccc3)n[nH]c2c(NC2CCCCC2)n1 | 24.6 | 25 | 21.2 | – |
| COc1ccc(Cn2nc(-c3ccccc3)c3cc(C(=N)Nc4ccccc4)nc(N4CCOCC4)c32)cc1 | 21.2 | 16.4 | 6.2 | – |
| Cn1nc(-c2ccccc2)c2cc(C(=N)Nc3ccccc3)ncc21 | 11.1 | 17.3 | 17.4 | – |
| CN1CCN(c2ccc(NC(=N)c3cc4cn(C)nc4cn3)cc2)CC1 | 20.5 | 24.8 | 21 | – |
| CN1CCN(c2ccc(NC(=N)c3cc4cn[nH]c4cn3)cc2)CC1 | 47.5 | 45.4 | 31.3 | – |
| N=C(Nc1ccccc1)c1cc2c(-c3ccccc3)n[nH]c2cn1 | 11 | 23 | 22 | – |
| COc1ccc(Cn2nc(-c3ccccc3)c3cc(C(=N)Nc4ccccc4)nc(NC4CCCCC4)c32)cc1 | 3.4 | 1.1 | 3.4 | IC50 [4]: 26.8 µM; inhibition ([11]; time 15.0 min): inactive |
| Cn1cc2cc(C(=N)Nc3ccccc3)ncc2n1 | > 50 | – | – | – |
| N=C(Nc1cccc(C(F)(F)F)c1)c1cc2c(-c3ccccc3)n[nH]c2c(N2CCOCC2)n1 | 13.3 | 17.3 | 6.8 | – |
| COc1ccc(Cn2ncc3cc(C(=N)Nc4ccccc4)ncc32)cc1 | 34.7 | 36 | 25.7 | – |
| COc1ccc(Cn2nc(-c3ccccc3)c3cc(C(=N)Nc4cccc(C(F)(F)F)c4)nc(Nc4cc(OC)c(OC)c(OC)c4)c32)cc1 | > 50 | – | – | – |
| COc1cccc2c1C(=O)c1c(O)c3c(c(O)c1C2=O)C[C@@](O)(C(=O)CO)C[C@@H]3O[C@H]1C[C@H](N)[C@H](O)[C@H](C)O1 [DOXORUBICIN HYDROCHLORIDE] | 0.19 | 0.38 | 0.008 | IC50 [4]: 0.4 µM |

| Compound | IC50 [1] [µM] | IC50 [2] [µM] | IC50 [3] [µM] | also measured |
| --- | --- | --- | --- | --- |
| COc1ccc(Cn2nc(-c3ccccc3)c3cc(C(=N)Nc4ccc(N5CCN(C)CC5)cc4)nc(Nc4cc(OC)c(OC)c(OC)c4)c32)cc1 | 0.89 | 1.24 | 1.2 | IC50 [4]: 1.81 µM; Percentage of cells in G0/G1 phase [5]: 26.67%; Activity [6]: 64.04%; Activity [12]: Active; inhibition [7]: Active; Activity [8]: Active; inhibition ([11]; time 15.0 mins): Active; Activity [9]: 9.29%; Percent of cells in sub-diploid (sub-G1) phase [10]: 27.79% |
| COc1ccc(Cn2nc(-c3ccccc3)c3cc(C(=N)Nc4ccc(N5CCN(C)CC5)cc4)nc(N4CCOCC4)c32)cc1 | 1.13 | 4.58 | 0.7 | IC50 [4]: 2.19 µM; Percentage of cells in G0/G1 phase [5]: 34.31%; Activity [6]: 34.21%; inhibition [7]: Active; Activity [8]: Active; inhibition ([11]; time 15.0 mins): 100%; Activity [9]: 31.48%; Percent of cells in sub-diploid (sub-G1) phase [10]: 21.09% |
| N=C(Nc1cccc(C(F)(F)F)c1)c1cc2cn[nH]c2cn1 | > 50 | > 50 | 36.5 | – |
| COc1ccc(Cn2nc(-c3ccccc3)c3cc(C(=N)Nc4ccc(N5CCN(C)CC5)cc4)nc(NC4CCCCC4)c32)cc1 | 1.29 | 3.54 | 0.64 | IC50 [4]: 3.33 µM; Percentage of cells in G0/G1 phase [5]: 38.53%; Activity [6]: 12.9%; inhibition [7]: Active; Activity [8]: Active; Activity [9]: 48.57%; Percent of cells in sub-diploid (sub-G1) phase [10]: 14.34% |
| CN1CCN(c2ccc(NC(=N)c3cc4c(-c5ccccc5)nn(C)c4cn3)cc2)CC1 | 4.9 | 5.9 | 1.4 | IC50 [4]: 10.4 µM |
| COc1ccc(Cn2ncc3cc(C(=N)Nc4cccc(C(F)(F)F)c4)ncc32)cc1 | 29.8 | 27.6 | 24.9 | – |
| COc1cc(Nc2nc(C(=N)Nc3cccc(C(F)(F)F)c3)cc3c(-c4ccccc4)n[nH]c23)cc(OC)c1OC | 7.6 | 13.9 | 6.7 | – |
| N=C(Nc1cccc(C(F)(F)F)c1)c1cc2c(-c3ccccc3)n[nH]c2cn1 | 22.3 | 19.9 | 24.6 | – |
| N=C(Nc1ccccc1)c1cc2c(-c3ccccc3)n[nH]c2c(NC2CCCCC2)n1 | 1.71 | 1.73 | 0.85 | IC50 [4]: 4.19 µM; Percentage of cells in G0/G1 phase [5]: 40.23%; Activity [6]: 16.48%; Activity [12]: Active; Activity [8]: Active; Activity [9]: 43.29%; Percent of cells in sub-diploid (sub-G1) phase [10]: 8.27% |
| COc1ccc(Cn2ncc3cc(C(=N)Nc4ccc(N5CCN(C)CC5)cc4)ncc32)cc1 | 5.7 | 6.1 | 5.3 | – |
| CN1CCN(c2ccc(NC(=N)c3cc4c(-c5ccccc5)n[nH]c4c(N4CCOCC4)n3)cc2)CC1 | 3.9 | 8.3 | 5.6 | – |
| N=C(Nc1ccccc1)c1cc2c(-c3ccccc3)n[nH]c2c(N2CCOCC2)n1 | 6.8 | 6.8 | 4.8 | – |
| COc1cc(Nc2nc(C(=N)Nc3ccc(N4CCN(C)CC4)cc3)cc3c(-c4ccccc4)n[nH]c23)cc(OC)c1OC | 4.6 | 4.3 | 3.4 | – |
| Cn1ncc2cc(C(=N)Nc3ccccc3)ncc21 | > 50 | – | – | – |
| COc1ccc(Cn2nc(-c3ccccc3)c3cc(C(=N)Nc4ccc(N5CCN(C)CC5)cc4)ncc32)cc1 | 1.76 | 3.99 | 1.09 | IC50 [4]: 10.2 µM; Percentage of cells in G0/G1 phase [5]: 46.75%; Activity [6]: 17.27%; inhibition [7]: Active; Activity [8]: Active; inhibition ([11]; time 15.0 mins): 100%; Activity [9]: 35.98%; Percent of cells in sub-diploid (sub-G1) phase [10]: 17.77% |
| Cn1nc(-c2ccccc2)c2cc(C(=N)Nc3cccc(C(F)(F)F)c3)ncc21 | 21.4 | 20.9 | 17.8 | – |
| COc1ccc(Cn2nc(-c3ccccc3)c3cc(C(=N)Nc4cccc(C(F)(F)F)c4)nc(NC4CCCCC4)c32)cc1 | > 50 | – | – | – |
| COc1ccc(Cn2nc(-c3ccccc3)c3cc(C(=N)Nc4ccccc4)nc(Nc4cc(OC)c(OC)c(OC)c4)c32)cc1 | 42.1 | > 50 | 11.1 | – |
| Cn1ncc2cc(C(=N)Nc3cccc(C(F)(F)F)c3)ncc21 | > 50 | > 50 | 33.8 | – |
| COc1ccc(Cn2nc(-c3ccccc3)c3cc(C(=N)Nc4cccc(C(F)(F)F)c4)nc(N4CCOCC4)c32)cc1 | > 50 | – | – | – |
| N=C(Nc1ccccc1)c1cc2cn[nH]c2cn1 | > 50 | – | – | – |

Reference: ChEMBL document CHEMBL4819061, “New bioactive 5-arylcarboximidamidopyrazolo[3,4-c]pyridines: Synthesis, cytotoxic activity, mechanistic investigation and structure-activity relationships” (Eur J Med Chem, 2021)
